pIC50: −log10 of the molar value. Calls of active or inactive are those of the source. The rule behind the calls is not given here.
How the values were obtained:
[1] = biological target: T1, Protein cereblon/Eukaryotic peptide chain release factor GTP-binding subunit ERF3A/DNA damage-binding protein 1/Cullin-4A (Homo sapiens) (UniProt Q96SW2+Q16531+Q13619+P15170); assay: Protac activity at GSPT1/CUL4/DDB1/CRBN in human RS4:11 cells expressing wild type p53 assessed as decrease in GSPT1 protein level after 2 hrs by Western blot analysis; type: cell-based
In short: (§1)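 RS4;11 (wild-type p53) or RS4;11/IRMI-2 (MDM2 inhibitor-resistant derivative, mutant p53) cells kept in RPMI 1640 with 10% FBS at 37 °C, 5% CO₂. 2×10^6 cells/well treated at the indicated concentrations and times, then lysed in ice-cold lysis buffer with protease inhibitor. GSPT1 detected by Western blot with a specific antibody.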

[2] = tested on: RS4-11; assay: Antiproliferative activity against human RS4:11 cells expressing wild type p53 assessed as cell growth inhibition after 4 days by WST-8 assay; type: functional, cell-based; details: RS4-11, 96 h
In short: (§2)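 Leukemia cells seeded at 10000–20000 cells/well, breast cancer lines at 5000–10000 cells/well. Serially diluted compound added, then 4 days at 37 °C, 5% CO2. Growth read with WST-8 reagent after at least 1 h, absorbance at 450 nm. RS4;11, MOLM-13 and breast lines were grown in RPMI 1640; MV-4-11 and HL-60 in IMDM; all with 10% FBS. Mean ± SE, at least three independent experiments.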

[3] = biological target: T1, Protein cereblon/Eukaryotic peptide chain release factor GTP-binding subunit ERF3A/DNA damage-binding protein 1/Cullin-4A (Homo sapiens); assay: Protac activity at GSPT1/CUL4/DDB1/CRBN in human RS4:11/IRMI-2 cells harboring p53 hotspot mutation Y236H/R249G assessed as decrease in GSPT1 protein level after 2 hrs by Western blot analysis; type: cell-based; in short: as §1
[4] = Antiproliferative activity against human RS4:11/IRMI-2 cells harboring p53 hotspot mutation Y236H/R249G assessed as cell growth inhibition after 4 days by WST-8 assay; type: functional, cell-based; details: RS4-11, 96 h; in short: as §2
[5] = biological target: E3 ubiquitin-protein ligase Mdm2 (Homo sapiens, UniProt Q00987); assay: Displacement of PMDM6-F fluorescent probe from human recombinant His-tagged MDM2 (1 to 118 residues) after 15 mins by fluorescence polarization assay
In short: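 Recombinant human His-tagged MDM2 (residues 1–118) with a FAM-labelled p53-based peptide as fluorescent probe; competitive fluorescence-polarization binding. Mean ± standard error from at least three independent experiments.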

[6] = tested on: RS4-11; assay: Antiproliferative activity against human RS4:11 cells expressing wild type p53 assessed as MDM2-independent cell growth inhibition after 4 days by WST-8 assay; type: functional, cell-based; details: RS4-11, 96 h; in short: as §2
[7] = Antiproliferative activity against human RS4:11/IRMI-2 cells harboring p53 hotspot mutation Y236H/R249G assessed as MDM2-independent cell growth inhibition after 4 days by WST-8 assay; type: functional, cell-based; details: RS4-11, 96 h; in short: as §2
[8] = tested on: RS4-11; assay: Antiproliferative activity against human RS4:11 cells expressing wild type p53 assessed as cell growth inhibition without interaction with cereblon after 4 days by WST-8 assay; type: functional, cell-based; details: RS4-11, 96 h; in short: as §2
[9] = Antiproliferative activity against human RS4:11/IRMI-2 cells harboring p53 hotspot mutation Y236H/R249G assessed as cell growth inhibition without interaction with cereblon after 4 days by WST-8 assay; type: functional, cell-based; details: RS4-11, 96 h; in short: as §2
[10] = tested on: MDA-MB-231; assay: Antiproliferative activity against human MDA-MB-231 cells harboring mutant p53 assessed as cell growth inhibition without interaction with cereblon after 4 days by WST-8 assay; type: functional, cell-based; details: MDA-MB-231, 96 h
[11] = tested on: MDA-MB-468; assay: Antiproliferative activity against human MDA-MB-468 cells harboring mutant p53 assessed as cell growth inhibition without interaction with cereblon after 4 days by WST-8 assay; type: functional, cell-based; details: MDA-MB-468, 96 h
[12] = tested on: MDA-MB-468; assay: Antiproliferative activity against human MDA-MB-468 cells transfected with CRBN siRNA LQ-021086-10-0002 assessed as cell growth inhibition after 4 days by WST-8 assay; type: functional, cell-based; details: MDA-MB-468, 96 h
In short: (§3)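 MDA-MB-231 or MDA-MB-468 cells transfected for 2 days using Lipofectamine RNAiMAX with MDM2 siRNA, one of two CRBN siRNAs, or non-targeting control siRNA. Compound then added and growth read by WST-8 at 450 nm.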

[13] = tested on: MDA-MB-468; assay: Antiproliferative activity against human MDA-MB-468 cells assessed as cell growth inhibition after 4 days in presence of control siRNA for 3 days followed by compound treatment by WST-8 assay; type: functional, cell-based
[14] = tested on: MDA-MB-231; assay: Antiproliferative activity against human MDA-MB-231 cells assessed as cell growth inhibition after 4 days in presence of control siRNA for 3 days followed by compound treatment by WST-8 assay; type: functional, cell-based
[15] = tested on: MDA-MB-231; assay: Antiproliferative activity against human MDA-MB-231 cells transfected with CRBN siRNA LQ-021086-10-0002 assessed as cell growth inhibition after 4 days by WST-8 assay; type: functional, cell-based; details: MDA-MB-231, 72 h, in the assay text read “after 3 days” for “after 4 days”; in short: as §3
[16] = tested on: MDA-MB-231; assay: Antiproliferative activity against human MDA-MB-231 cells transfected with CRBN siRNA LQ-021086-11-0002 assessed as cell growth inhibition after 4 days by WST-8 assay; type: functional, cell-based; details: MDA-MB-231, 96 h; in short: as §3
[17] = tested on: MDA-MB-468; assay: Antiproliferative activity against human MDA-MB-468 cells transfected with CRBN siRNA LQ-021086-11-0002 assessed as cell growth inhibition after 4 days by WST-8 assay; type: functional, cell-based; details: MDA-MB-468, 96 h; in short: as §3
[18] = biological target: Eukaryotic peptide chain release factor GTP-binding subunit ERF3A (Homo sapiens, UniProt P15170); assay: Induction of GSPT1 degradation in human RS4:11 cells measured after 24 hrs by Western blot analysis; type: cell-based
Sequence of Eukaryotic peptide chain release factor GTP-binding subunit ERF3A (P15170 whole entry): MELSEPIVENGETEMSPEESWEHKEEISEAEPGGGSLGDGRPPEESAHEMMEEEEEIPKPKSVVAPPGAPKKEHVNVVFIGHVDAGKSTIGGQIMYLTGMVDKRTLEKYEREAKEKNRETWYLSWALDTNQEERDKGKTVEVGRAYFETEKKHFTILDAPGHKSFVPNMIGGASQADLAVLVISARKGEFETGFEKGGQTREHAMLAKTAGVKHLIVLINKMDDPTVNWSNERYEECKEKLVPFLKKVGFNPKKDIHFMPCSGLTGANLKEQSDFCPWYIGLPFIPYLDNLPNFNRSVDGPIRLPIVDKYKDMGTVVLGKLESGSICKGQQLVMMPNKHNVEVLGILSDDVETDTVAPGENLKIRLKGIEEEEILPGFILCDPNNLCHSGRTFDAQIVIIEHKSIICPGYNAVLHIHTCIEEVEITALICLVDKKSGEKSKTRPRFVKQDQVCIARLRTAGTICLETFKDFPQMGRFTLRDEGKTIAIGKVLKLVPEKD

T1 sequence (P15170 whole entry, looked up): as the sequence (P15170 whole entry) above
T1 sequence (Q13619 whole entry, looked up): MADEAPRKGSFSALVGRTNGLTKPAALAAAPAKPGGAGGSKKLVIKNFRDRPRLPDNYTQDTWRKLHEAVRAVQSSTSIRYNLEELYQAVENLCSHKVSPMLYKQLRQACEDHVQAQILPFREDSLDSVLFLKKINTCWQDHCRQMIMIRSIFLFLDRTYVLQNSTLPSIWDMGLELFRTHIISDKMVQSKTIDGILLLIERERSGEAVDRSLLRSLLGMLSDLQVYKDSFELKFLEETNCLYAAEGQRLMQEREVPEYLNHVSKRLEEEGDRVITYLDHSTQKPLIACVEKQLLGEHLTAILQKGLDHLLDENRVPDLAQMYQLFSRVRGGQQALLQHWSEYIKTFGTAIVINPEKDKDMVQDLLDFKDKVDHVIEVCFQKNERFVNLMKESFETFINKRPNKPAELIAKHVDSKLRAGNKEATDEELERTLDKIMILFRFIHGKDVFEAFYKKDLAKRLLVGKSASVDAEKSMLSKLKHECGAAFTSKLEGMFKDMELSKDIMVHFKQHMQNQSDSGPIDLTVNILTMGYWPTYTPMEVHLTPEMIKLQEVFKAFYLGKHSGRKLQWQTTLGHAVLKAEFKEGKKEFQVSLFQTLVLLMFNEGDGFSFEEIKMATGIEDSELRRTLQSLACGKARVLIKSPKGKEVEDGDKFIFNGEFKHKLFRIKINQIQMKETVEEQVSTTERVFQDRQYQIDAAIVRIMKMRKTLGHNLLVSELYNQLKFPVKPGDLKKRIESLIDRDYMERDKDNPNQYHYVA
T1 sequence (Q16531 whole entry, looked up): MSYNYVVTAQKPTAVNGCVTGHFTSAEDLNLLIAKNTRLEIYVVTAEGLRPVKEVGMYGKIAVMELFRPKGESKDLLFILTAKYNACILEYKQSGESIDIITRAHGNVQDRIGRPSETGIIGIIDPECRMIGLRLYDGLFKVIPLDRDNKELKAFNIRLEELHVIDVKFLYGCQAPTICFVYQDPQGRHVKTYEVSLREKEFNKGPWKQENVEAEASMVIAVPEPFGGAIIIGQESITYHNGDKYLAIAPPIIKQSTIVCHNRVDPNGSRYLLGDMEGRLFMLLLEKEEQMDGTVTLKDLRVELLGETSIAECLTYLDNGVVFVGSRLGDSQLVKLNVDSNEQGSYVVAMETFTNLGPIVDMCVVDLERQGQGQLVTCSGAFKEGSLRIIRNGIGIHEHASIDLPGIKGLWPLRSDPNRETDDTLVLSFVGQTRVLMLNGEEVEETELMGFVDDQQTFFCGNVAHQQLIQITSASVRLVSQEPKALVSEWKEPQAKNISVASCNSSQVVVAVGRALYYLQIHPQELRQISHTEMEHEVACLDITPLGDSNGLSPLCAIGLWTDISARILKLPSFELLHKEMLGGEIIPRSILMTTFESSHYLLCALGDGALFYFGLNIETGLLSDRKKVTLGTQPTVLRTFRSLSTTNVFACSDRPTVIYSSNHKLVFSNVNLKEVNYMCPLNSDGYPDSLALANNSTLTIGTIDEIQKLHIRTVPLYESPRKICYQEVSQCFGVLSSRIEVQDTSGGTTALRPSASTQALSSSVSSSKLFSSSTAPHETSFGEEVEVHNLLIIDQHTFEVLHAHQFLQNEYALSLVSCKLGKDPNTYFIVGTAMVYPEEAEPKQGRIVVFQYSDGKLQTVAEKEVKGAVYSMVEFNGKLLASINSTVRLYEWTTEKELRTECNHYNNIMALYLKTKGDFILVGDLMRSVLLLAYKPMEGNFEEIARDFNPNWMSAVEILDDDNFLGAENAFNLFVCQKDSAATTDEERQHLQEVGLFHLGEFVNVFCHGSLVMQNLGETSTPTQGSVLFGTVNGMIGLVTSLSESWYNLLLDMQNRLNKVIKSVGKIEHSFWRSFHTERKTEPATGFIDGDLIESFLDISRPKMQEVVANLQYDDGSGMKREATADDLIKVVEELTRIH
T1 sequence (Q96SW2 whole entry, looked up): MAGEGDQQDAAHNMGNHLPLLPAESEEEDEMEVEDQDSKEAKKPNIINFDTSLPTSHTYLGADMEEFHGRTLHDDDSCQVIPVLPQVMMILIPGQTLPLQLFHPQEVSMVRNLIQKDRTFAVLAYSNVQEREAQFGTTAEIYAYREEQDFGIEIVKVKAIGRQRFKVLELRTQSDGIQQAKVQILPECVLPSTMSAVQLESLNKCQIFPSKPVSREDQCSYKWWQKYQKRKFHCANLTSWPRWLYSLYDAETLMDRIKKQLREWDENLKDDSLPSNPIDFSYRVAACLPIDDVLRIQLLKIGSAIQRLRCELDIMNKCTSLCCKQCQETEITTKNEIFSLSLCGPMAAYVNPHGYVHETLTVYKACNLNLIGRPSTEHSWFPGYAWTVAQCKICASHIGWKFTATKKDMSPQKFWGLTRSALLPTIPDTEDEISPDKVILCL
Sequence of E3 ubiquitin-protein ligase Mdm2 (Q00987 whole entry, the tested form may be a part): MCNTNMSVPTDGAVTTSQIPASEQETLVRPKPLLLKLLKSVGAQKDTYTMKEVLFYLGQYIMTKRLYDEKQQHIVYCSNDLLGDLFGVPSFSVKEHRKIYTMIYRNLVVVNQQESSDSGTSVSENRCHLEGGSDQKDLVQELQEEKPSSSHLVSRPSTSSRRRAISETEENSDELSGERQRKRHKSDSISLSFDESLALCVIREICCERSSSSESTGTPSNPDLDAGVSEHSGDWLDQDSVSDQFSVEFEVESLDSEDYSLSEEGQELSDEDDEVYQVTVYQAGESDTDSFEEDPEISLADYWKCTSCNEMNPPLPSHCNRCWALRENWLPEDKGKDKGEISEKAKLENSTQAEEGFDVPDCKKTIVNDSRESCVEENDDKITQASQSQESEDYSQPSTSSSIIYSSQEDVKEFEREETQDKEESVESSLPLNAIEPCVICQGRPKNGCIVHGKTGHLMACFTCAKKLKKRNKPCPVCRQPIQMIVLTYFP

For `O=C1CCC(N2Cc3c(CCCOCCOCCOCCNC(=O)[C@@H]4NC5(CCCCC5)[C@@]5(C(=O)Nc6cc(Cl)ccc65)[C@H]4c4cccc(Cl)c4F)cccc3C2=O)C(=O)N1` (stereo partly drawn), the Activity [1] was “Active”, the pIC50 [2] was 8.00 and the Activity [3] was “Active”. It also gave a pIC50 [4] of 7.96.
`O=C1CCC(N2Cc3c(CCCCCNC(=O)[C@@H]4NC5(CCCCC5)[C@@]5(C(=O)Nc6cc(Cl)ccc65)[C@H]4c4ccccc4)cccc3C2=O)C(=O)N1` (stereo partly drawn) showed a pIC50 [5] of under 4.70, a pIC50 [6] of 7.65 and a pIC50 [7] of 7.65.
With `CN1C(=O)CCC(N2Cc3c(CCCCCNC(=O)[C@@H]4NC5(CCCCC5)[C@@]5(C(=O)Nc6cc(Cl)ccc65)[C@H]4c4cccc(Cl)c4F)cccc3C2=O)C1=O` (stereo partly drawn) the pIC50 [8] was 5.60, the pIC50 [9] was 5.16 and the pIC50 [10] was under 5.00. It also gave a pIC50 [11] of under 5.00.
In the case of `O=C(O)c1ccc(NC(=O)[C@@H]2NC3(CCCCC3)[C@@]3(C(=O)Nc4cc(Cl)ccc43)[C@H]2c2cccc(Cl)c2F)cc1`, the pIC50 [12] was under 5.52, the pIC50 [13] was under 5.52 and the pIC50 [14] was under 5.52. It also gave a pIC50 [15] of under 5.52, a pIC50 [5] of 8.02 and a pIC50 [16] of under 5.52. For the same compound, the pIC50 [17] was under 5.52.
With `O=C1CCC(N2Cc3c(CCCCNC(=O)[C@@H]4NC5(CCCCC5)[C@@]5(C(=O)Nc6cc(Cl)ccc65)[C@H]4c4cccc(Cl)c4F)cccc3C2=O)C(=O)N1` (stereo partly drawn) the Activity [1] was “Active”, the DC50 [18] was 1.1 nM and the pIC50 [2] was 8.60. The Activity [3] was “Active” and the pIC50 [4] was 8.59.
In the case of `O=C1CCC(N2Cc3c(CCCOCCOCCNC(=O)[C@@H]4NC5(CCCCC5)[C@@]5(C(=O)Nc6cc(Cl)ccc65)[C@H]4c4cccc(Cl)c4F)cccc3C2=O)C(=O)N1` (stereo partly drawn), the Activity [1] was “Active”, the DC50 [18] was 1.2 nM and the pIC50 [2] was 8.31. For the same compound, the Activity [3] was “Active” and the pIC50 [4] was 8.31.

From ChEMBL document CHEMBL4321819, “Simple Structural Modifications Converting a Bona fide MDM2 PROTAC Degrader into a Molecular Glue Molecule: A Cautionary Tale in the Design of PROTAC Degraders” (J Med Chem, 2019)
